Measurements taken from ChEMBL document CHEMBL1154677, “Microtubule-stabilizing activity of zampanolide, a potent macrolide isolated from the Tongan marine sponge Cacospongia mycofijiensis” (J Med Chem, 2009).
pIC50: −log10 of the molar value. Activity calls are given as the source filed them. No cut-off for these calls is given here.

Legend:
[1] = Cytotoxicity against p-glycoprotein overexpressing human A2780AD cells by MTT cell proliferation assay; format: functional, cell-based; conditions: A2780 ADR
Outline: (§1)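 A2780 parental and P-gp-overexpressing A2780AD ovarian cells in RPMI-1640 with 10% fetal calf serum and 0.25 units/mL insulin.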

1A9 [2] = test: Cytotoxicity against human 1A9 cells assessed as mitotic cells with multiple asters at 10 nM after 12 hrs by immunocytochemistry; format: functional
Outline: (§2)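 1A9 cells on glass coverslips attached 24 h, then dosed at 0-20 nM for 12 h. Fixed in ice-cold methanol/acetone 1:1, blocked with 5% BSA in PBST, stained with anti-α-tubulin and Alexa 488 secondary plus DAPI, viewed by confocal microscopy. Percent of interphase cells with bundles and mitotic cells with multiple asters scored; n = 3 preparations.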

1A9 [3] = test: Cytotoxicity against human 1A9 cells assessed as interphase cells with microtubule bundles at 10 nM after 12 hrs by immunocytochemistry; format: functional; outline: as §2
1A9 [4] = test: Cytotoxicity against human 1A9 cells assessed as interphase cells with microtubule bundles at 20 nM after 12 hrs by immunocytochemistry; format: functional; outline: as §2
1A9 [5] = test: Cytotoxicity against human 1A9 cells assessed as mitotic cells with multiple asters at 20 nM after 12 hrs by immunocytochemistry; format: functional; outline: as §2
1A9 [6] = test: Cytotoxicity against human 1A9 cells assessed as interphase cells with microtubule bundles at 5 nM after 12 hrs by immunocytochemistry; format: functional; outline: as §2
1A9 [7] = test: Cytotoxicity against human 1A9 cells assessed as mitotic cells with multiple asters at 5 nM after 12 hrs by immunocytochemistry; format: functional; outline: as §2
Tubulin (Homo sapiens) [8] = target: T1, Tubulin (Homo sapiens) (UniProt P68371+Q9H4B7+P0DPH7+P68366+Q13509+Q71U36+P04350+Q3ZCM7+P07437+P68363+Q9BQE3+Q6PEY2+Q13885+Q9BVA1+Q9BUF5); test: Induction of tubulin polymerization in human 1A9 cells after 16 hrs by Western blotting; format: cell-based
Outline: (§3)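 1A9 cells dosed for 16 h. Lysates split into soluble and particulate fractions at 14000g for 10 min, electrophoresed and immunoblotted for α-tubulin with Cy5 secondary. Percent polymerized = pellet band density / (soluble + pellet) by densitometry; four independent experiments.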

HL-60 [9] = test: Cell cycle arrest in human HL60 cells assessed as accumulation in G2/M phase at 2 to 10 nM after 16 hrs by flow cytometry; format: functional, cell-based
Outline: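 HL-60 cells in RPMI-1640 with 10% fetal calf serum, exposed 16 h over 2-10 nM. Propidium iodide stain, DNA content by flow cytometry, G2/M and subdiploid fractions scored.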

Tubulin (Homo sapiens) [10] = target: T1, Tubulin (Homo sapiens); test: Induction of tubulin polymerization in human 1A9 cells at 100 nM after 16 hrs by Western blotting; format: cell-based; outline: as §3
HL-60 [11] = test: Cytotoxicity against human HL60 cells assessed as increase in cell diameter after 48 hrs by Giemsa staining; format: functional, cell-based
Outline: (§4)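 HL-60 cells given 2-8 nM for 48 h, cytospun onto slides, air-dried, fixed in 100% methanol, Giemsa-stained. Cell diameter measured and compared with untreated cells.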

1A9 [12] = test: Cytotoxicity against human 1A9 cells assessed as mitotic cells with multiple asters at 8 nM after 12 hrs by immunocytochemistry; format: functional; outline: as §2
1A9 [13] = test: Cytotoxicity against human 1A9 cells assessed as interphase cells with microtubule bundles at 8 nM after 12 hrs by immunocytochemistry; format: functional; outline: as §2
A2780 [14] = test: Cytotoxicity against human A2780 cells by MTT cell proliferation assay; format: functional, cell-based
HL-60 [15] = test: Cytotoxicity against human HL60 cells assessed as increase in cell diameter at 8 nM after 48 hrs by Giemsa staining; format: functional; outline: as §4
A2780 [16] = test: Selectivity ratio of IC50 for p-glycoprotein overexpressing human A2780AD cells to IC50 for human A2780 cells; format: functional; outline: as §1
HL-60 [17] = test: Cytotoxicity against human HL60 cells assessed as cell death at 10 nM after 48 hrs by Trypan blue exclusion test; format: functional, cell-based
Outline: (§5)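 HL-60 cells exposed to drug, then viability counted by Trypan blue dye exclusion at 24 h and 48 h; n = 2 preparations.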

HL-60 [18] = test: Cytotoxicity against human HL60 cells at 2 nM after 24 hrs by Trypan blue exclusion test; format: functional, cell-based; outline: as §5
HL-60 [19] = test: Cytotoxicity against human HL60 cells after 48 hrs by MTT assay; format: functional, cell-based; conditions: HL-60, 48 h
Outline: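 HL-60 in RPMI-1640 with 10% fetal calf serum plus penicillin-streptomycin. 48 h drug exposure, growth by MTT dye reduction, IC50 from dose-response curves; n = 5 preparations.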

Bos taurus = species: Bos taurus; test: Induction of bovine tubulin polymerization at 10 uM after 1hr in presence of 1 mM GTP
Outline: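 Purified bovine brain tubulin, 2 μM, in 80 mM PIPES, 0.5 mM EGTA, 2 mM MgCl2, 1 mM GTP, pH 6.9, no MAPs. Reaction started by adding drug at 10 μM, 37 °C; ethanol 1% final in controls. A340 read every 30 s for 1 h; three experiments.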

1A9 [20] = test: Cytotoxicity against human 1A9 cells after 72 hrs by MTT assay; format: functional, cell-based; conditions: 1A9, 72 h
Outline: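 1A9 ovarian carcinoma in RPMI-1640 with 10% fetal calf serum, penicillin-streptomycin and 0.25 units/mL insulin. 72 h exposure, MTT dye reduction, IC50 from dose-response curves; n = 6 preparations.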

| Structure (SMILES) | pIC50 [1] | Activity (1A9 [2]) | Activity (1A9 [3]) | Activity (1A9 [4]) | Activity (1A9 [5]) | Activity (1A9 [6]) | Activity (1A9 [7]) | other results |
| --- | --- | --- | --- | --- | --- | --- | --- | --- |
| CC(=O)O[C@H]1C(=O)[C@@]2(C)[C@H]([C@H](OC(=O)c3ccccc3)[C@]3(O)C[C@H](OC(=O)[C@H](O)[C@@H](NC(=O)c4ccccc4)c4ccccc4)C(C)=C1C3(C)C)[C@]1(OC(C)=O)CO[C@@H]1C[C@@H]2O [PACLITAXEL] | 6.38 | 43.3% | 76.5% | 81.9% | 52.2% | 13.7% | 6.6% |  |
| C=C1C[C@@H]2C/C=C/C(=O)C/C(C)=C\C=C\C(=O)O[C@H]([C@H](O)NC(=O)/C=C\C=C\C)C/C(C)=C/[C@H](C1)O2 [ZAMPANOLIDE] | 8.12 | 51.4% | 55% | 74.3% | 57.3% | 9.6% | 4.3% | Activity (Tubulin (Homo sapiens) [8]): Dose-dependent effect; Activity (HL-60 [9]): Active; Activity (Tubulin (Homo sapiens) [10]): Active; Activity (HL-60 [11]): Dose-dependent effect; Activity (1A9 [12]): 21.6%; Activity (1A9 [13]): 28.6%; pIC50 (A2780 [14]): 8.15; Activity (HL-60 [15]): 28.7 micrometer; Ratio IC50 (A2780 [16]): 1.4; Activity (HL-60 [17]): Active; Activity (HL-60 [18]): Active; pIC50 (HL-60 [19]): 8.37; Activity (Bos taurus): Active; pIC50 (1A9 [20]): 7.84 |
